The results in this text go back to ChEMBL document CHEMBL4138208, “Targeting tubulin polymerization by novel 7-aryl-pyrroloquinolinones: Synthesis, biological activity and SARs” (Eur J Med Chem, 2018).

Calls of active or inactive are those of the source. No cut-off for these calls is given here.

The subject of one experiment is Kasumi 1. Kind of experiment: Growth inhibition of human Kasumi-1 cells after 72 hrs by MTT assay. It counts as functional. The note with it: Kasumi 1, 72 h. For orientation: Tetrazolium assays rely on reduction of a dye to a coloured formazan, in cell work by metabolically active cells.
Another experiment concerns Jurkat. Put plainly: Growth inhibition of human Jurkat cells after 72 hrs by MTT assay. It counts as functional.
For a further experiment, the system named is RS4-11. Put plainly: Growth inhibition of human RS4:11 cells after 72 hrs by MTT assay. It counts as functional. The note with it: RS4-11, 72 h.
The next experiment has as its system A549. Put plainly: Growth inhibition of human A549 cells after 72 hrs by MTT assay. It is filed as functional. The conditions noted are these: A549, 72 h.
The subject of the next experiment is HT-29. Put plainly: Growth inhibition of human HT-29 cells after 72 hrs by MTT assay. It counts as functional. The note with it: HT-29, 72 h.
The subject of the next experiment is MDA-MB-231. Put plainly: Growth inhibition of human MDA-MB-231 cells after 72 hrs by MTT assay. It is filed as functional. The note with it: MDA-MB-231, 72 h.
Experiment [1] deals with HeLa. Kind of experiment: Growth inhibition of human HeLa cells after 72 hrs by MTT assay. It counts as functional.
Experiment [2] concerns HeLa. Kind of experiment: Induction of apoptosis in human HeLa cells assessed as decrease in Mcl-1 levels at 0.1 to 1 uM after 24 hrs by Western blot analysis. It counts as functional, cell-based. The gist of the method:
(§1)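 HeLa cells treated for the stated times (24 or 48 h), washed in cold PBS and lysed on ice for 30 min. Lysate cleared at 15000 × g, 4 °C. 10 µg protein run on SDS-PAGE and blotted to PVDF, blocked in 5% BSA. Primary antibodies 2 h at room temperature, then peroxidase secondary 60 min, ECL detection. Membranes stripped and reprobed for γ-tubulin as loading control.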
A general note: A western blot detects proteins with antibodies after separation by electrophoresis.

Experiment [3] concerns HeLa. Put plainly: Cell cycle arrest in human HeLa cells assessed as accumulation at G1 phase after 24 hrs by propidium iodide staining-based flow cytometric analysis. It is filed as functional. The gist of the method: (§2)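 HeLa cells (5 × 10^5) exposed to graded compound concentrations for 24 h, fixed in ice-cold 70% ethanol, then lysed in buffer with RNase A and 0.1% Triton X-100. DNA stained with propidium iodide and phase distribution read by flow cytometry. Mean of two independent experiments ± SEM.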
(A flow cytometer gives signals particle by particle.)

In experiment [4] the target is Cyclin-dependent kinase 1 (Homo sapiens) (UniProt P06493). Put plainly: Inhibition of cdc2 phosphorylation at Y15 in human HeLa cells at 0.1 to 1 uM after 24 to 48 hrs by Western blot analysis. It counts as cell-based. An outline of the steps: as §1
Chain of Cyclin-dependent kinase 1 (Homo sapiens) (P06493 whole entry, looked up): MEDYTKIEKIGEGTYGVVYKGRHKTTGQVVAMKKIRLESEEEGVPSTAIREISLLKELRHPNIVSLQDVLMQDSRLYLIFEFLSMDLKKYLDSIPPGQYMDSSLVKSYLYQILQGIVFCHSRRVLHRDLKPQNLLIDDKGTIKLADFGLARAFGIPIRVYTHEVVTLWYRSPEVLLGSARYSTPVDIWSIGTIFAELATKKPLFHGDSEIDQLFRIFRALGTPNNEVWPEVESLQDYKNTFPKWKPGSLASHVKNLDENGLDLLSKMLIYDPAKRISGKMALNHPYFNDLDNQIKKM
In experiment [5] the test system is HeLa. Kind of experiment: Induction of ROS production in human HeLa cells at 0.1 to 1 uM after 12 to 24 hrs by H2DCFDA staining based flow cytometric analysis. It is filed as functional, cell-based. An outline of the steps:
(§3)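 HeLa cells exposed for 6, 12, 24 or 48 h. Stained either with JC-1 to read mitochondrial membrane potential or with H2-DCFDA to read ROS, then analysed by flow cytometry. Mean ± SEM of three independent experiments.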

Experiment [6] concerns HeLa. Kind of experiment: Cell cycle arrest in human HeLa cells assessed as accumulation at G2/M phase after 24 hrs by propidium iodide staining-based flow cytometric analysis. It counts as functional. The gist of the method:
as §2

The test system of experiment [7] is HeLa. Put plainly: Induction of mitochondrial membrane depolarization in human HeLa cells at 0.1 to 1 uM by JC-1 staining based flow cytometric analysis. It counts as functional, cell-based. The note with it: TDE = time-dependent effect. The gist of the method:
as §3

Experiment [8] concerns CCRF-CEM. Put plainly: Cytotoxicity against human multidrug-resistant CEM/VBL100 cells after 72 hrs by MTT assay. It is filed as functional, cell-based. An outline of the steps:
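CEMVbl-100 (vinblastine-selected, P-gp-overexpressing) cells maintained in RPMI-1640 containing 100 ng/mL vinblastine. Seeded at 8 × 10^3 per well, preincubated 18 h, then exposed in triplicate to varying concentrations for 72 h. Viability read by MTT. IC50 taken as mean ± SEM of three separate experiments.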

The subject of experiment [9] is HeLa. Put plainly: Cell cycle arrest in human HeLa cells assessed as decrease in phosphatase cdc25c expression at 0.1 to 1 uM after 24 to 48 hrs by Western blot analysis. It counts as functional, cell-based. An outline of the steps:
as §1

Experiment [10] concerns HeLa. Kind of experiment: Cell cycle arrest in human HeLa cells assessed as accumulation at S phase after 24 hrs by propidium iodide staining-based flow cytometric analysis. It counts as functional. The gist of the method: as §2
In experiment [11] the test system is CCRF-CEM. Put plainly: Cytotoxicity against human CEM cells after 72 hrs by MTT assay. It counts as functional, cell-based. The gist of the method: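 Cells seeded at 8 × 10^3 per well and preincubated 18 h at 37 °C, 5% CO2. Leukemia lines were in RPMI-1640 and adherent lines in DMEM, each with 10% FBS plus penicillin/streptomycin. Medium replaced with compound at varying concentrations, in triplicate, for 72 h.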

Experiment [12] deals with HeLa. Put plainly: Induction of apoptosis in human HeLa cells assessed as decrease in Bcl-2 levels at 0.1 to 1 uM after 24 hrs by Western blot analysis. It counts as functional, cell-based. An outline of the steps:
as §1

Experiment [13] deals with T1, M-phase inducer phosphatase 3 (Homo sapiens) (UniProt P30307).
T1 sequence (whole entry): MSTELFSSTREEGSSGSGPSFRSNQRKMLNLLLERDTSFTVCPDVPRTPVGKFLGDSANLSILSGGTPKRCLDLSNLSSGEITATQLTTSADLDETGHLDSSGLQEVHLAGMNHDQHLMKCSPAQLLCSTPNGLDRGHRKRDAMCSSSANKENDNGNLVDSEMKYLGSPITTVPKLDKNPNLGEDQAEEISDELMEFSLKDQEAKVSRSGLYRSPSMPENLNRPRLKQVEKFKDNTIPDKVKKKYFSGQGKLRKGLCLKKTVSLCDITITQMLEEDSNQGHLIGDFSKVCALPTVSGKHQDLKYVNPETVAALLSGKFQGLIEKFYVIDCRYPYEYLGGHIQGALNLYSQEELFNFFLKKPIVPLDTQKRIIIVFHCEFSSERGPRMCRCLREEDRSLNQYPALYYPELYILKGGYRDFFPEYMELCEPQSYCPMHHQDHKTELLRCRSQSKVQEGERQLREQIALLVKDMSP
Kind of experiment: Inhibition of cdc25c phosphorylation in human HeLa cells at 0.1 to 1 uM after 24 to 48 hrs by Western blot analysis. It is filed as cell-based. An outline of the steps: as §1

Another experiment is filed under the species Bos taurus. Put plainly: Inhibition of [3H]colchicine binding to bovine brain tubulin at 1 to 5 uM by DEAE-cellulose filter method relative to control.
The subject of experiment [14] is HeLa. Put plainly: Induction of apoptosis in human HeLa cells at 0.1 uM after 24 to 48 hrs by propidium iodide/annexin V/FITC staining-based flow cytometric analysis. It counts as functional, cell-based. The gist of the method: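 A549 or HeLa cells treated for 24 or 48 h. Cells harvested, double-stained with annexin-V-FITC and propidium iodide, and analysed by flow cytometry for phosphatidylserine exposure. Mean ± SEM of three independent experiments.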

One may read the GI50 as the concentration giving 50% growth inhibition. Low values mean more potent growth inhibition, high ones less potent growth inhibition. Broadly, the inhibition is the percentage by which the read-out fell short of the control. The IC50 is the midpoint of a concentration-inhibition curve.

Regarding `CCCCCCCCCCCCCCCCCCn1ccc2c3c(=O)cc(-c4ccccc4)[nH]c3ccc21`, the 50% growth inhibitory concentration (GI50) in the experiment with Kasumi 1 was > 10000 nM; in the experiment with Jurkat, > 10000 nM; in the experiment on RS4-11, > 10000 nM; in the experiment with A549, 820 nM; with HT-29 it was > 10000 nM; in the experiment with MDA-MB-231 it was 5360 nM. The same compound gave a GI50 with HeLa [1] of 8350 nM.

Turning to `CCn1ccc2c3c(=O)cc(-c4ccc5c(c4)OCO5)[nH]c3ccc21`, the outcome in the experiment on HeLa [2], with HeLa [3], in the experiment with HeLa [5], in the experiment with HeLa [6], in the experiment on HeLa [9] and in the experiment on HeLa [10] was Active. The outcome with HeLa [12] was Active. Moreover, the inhibition result in experiment [4] and in experiment [13] was “Active” throughout. In addition, in the experiment with HeLa [7], the Activity result is “Tde”. Besides, the IC50 was found to be 3.7 nM in the experiment with CCRF-CEM [8] and 27.8 nM in the experiment with CCRF-CEM [11].

Turning to `CCn1ccc2ccc3c(=O)cc(-c4ccccc4)[nH]c3c21`, the GI50 in the experiment on Kasumi 1 was > 10000 nM; in the experiment with Jurkat it was > 10000 nM; in the experiment on RS4-11 it was > 10000 nM; in the experiment on A549 it was 9590 nM; in the experiment on HT-29, > 10000 nM; with MDA-MB-231 it was > 10000 nM. Growth with HeLa [1] was halved (GI50) at 5920 nM.

As to `CC[C@]1(O)C[C@@H]2CN(CCc3c([nH]c4ccccc34)[C@@](C(=O)OC)(c3cc4c(cc3OC)N(C)[C@H]3[C@@](O)(C(=O)OC)[C@H](OC(C)=O)[C@]5(CC)C=CCN6CC[C@]43[C@@H]65)C2)C1` [VINBLASTINE], the IC50 worked out at 285 nM in the experiment with CCRF-CEM [8] and 1.5 nM in the experiment on CCRF-CEM [11].

For the compound `CCn1ccc2c3c(=O)cc(-c4ccc5c(c4)CCCC5)[nH]c3ccc21`, the outcome with HeLa [3], in the experiment on HeLa [6] and in the experiment with HeLa [10] was Active.

Take `CCCCCCCCCCCCCCCCCCn1ccc2c3c(=O)cc(C)[nH]c3ccc21`: the GI50 in the experiment with Kasumi 1 is > 10000 nM; in the experiment with Jurkat, > 10000 nM; in the experiment on RS4-11 it was > 10000 nM; with A549 it was 3400 nM; in the experiment with HT-29 it was > 10000 nM; with MDA-MB-231, > 10000 nM. Moreover, the GI50 with HeLa [1] is 2380 nM.

With `CCn1ccc2ccc3[nH]c(-c4ccccc4)cc(=O)c3c21`, the GI50 in the experiment on Kasumi 1 worked out at 30 nM; with Jurkat, 27 nM; in the experiment on RS4-11, 13 nM; in the experiment on A549 it was 7.1 nM; with HT-29, 16 nM; in the experiment with MDA-MB-231, 641 nM. In addition, in the experiment with HeLa [1], it took 49 nM to inhibit growth by half (GI50). The compound also showed an inhibition in the experiment listed under Bos taurus of 24%.

`CCn1ccc2c3c(=O)cc(-c4ccc5ccccc5c4)[nH]c3ccc21`: the GI50 in the experiment on Kasumi 1 stood at 396 nM; in the experiment on Jurkat, 32 nM; with RS4-11, 22 nM; in the experiment on A549, 744 nM; with HT-29 it was 376 nM; with MDA-MB-231, 465 nM. Also, in the experiment with HeLa [1], growth was halved (GI50) at 714 nM.

Regarding `O=C1C=C(c2ccccc2)Nc2cccc3ccn1c23`, the GI50 with Kasumi 1, in the experiment with Jurkat, in the experiment with RS4-11, in the experiment with A549, in the experiment on HT-29 and in the experiment with MDA-MB-231 was > 10000 nM in each case. Also, in the experiment with HeLa [1], the GI50 is > 10000 nM.

`CCn1ccc2c3c(=O)cc(-c4cccc5ccccc45)[nH]c3ccc21`: the result in the experiment on HeLa [3], with HeLa [6] and in the experiment with HeLa [10] was Active. For the same compound, the concentration for half-maximal inhibition (IC50) in the experiment with CCRF-CEM [8] amounted to 2.3 nM; in the experiment on CCRF-CEM [11] it was 29.8 nM.

Take `COc1ccc(/C=C\c2cc(OC)c(OC)c(OC)c2)cc1O`: the result in the experiment on HeLa [14] was Active.

In the case of `CCn1ccc2cc3c(=O)cc(-c4ccccc4)[nH]c3cc21`, the GI50 in the experiment on Kasumi 1 amounted to 30 nM; in the experiment on Jurkat, 27 nM; in the experiment on RS4-11 it was 13 nM; in the experiment with A549, 7.1 nM; with HT-29, 16 nM; with MDA-MB-231 it was 641 nM. In the experiment on HeLa [1], this compound had a GI50 of 49 nM. The inhibition in the experiment listed under Bos taurus came out at 24%.
